This is an account of results in ChEMBL document CHEMBL1800044, “Structure-based design of novel boronic acid-based inhibitors of autotaxin” (J Med Chem, 2011).

As usually defined, the IC50 is the concentration needed to halve the response being measured.

For the assay, the target named is Autotaxin (Homo sapiens, UniProt Q13822). The assay is described as follows: Inhibition of 6x-histidine-tagged human recombinant ATX expressed in HEK293 cells assessed as choline release using lysophosphatidylcholine as substrate after 4 hrs by choline release assay. The procedure, abridged:
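Recombinant ATX at 10 nM final (~20 nM in enzyme half) in 50 mM Tris-HCl pH 7.4, 0.01% Triton X-100, inhibitor added in DMSO. LPC (18:1) at 40 μM final, buffer with 10 mM MgCl2 and 10 mM CaCl2. Ten concentrations, 0.01–30 μM. Controls were DMSO alone and LPC without enzyme.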

Regarding `O=C(Nc1ccc(B(O)O)cc1)c1ccc(/C=C2\SC(=O)N(Cc3ccc(F)cc3)C2=O)cc1`, the 50% inhibitory concentration (IC50) came to 147 nM.
Consider `O=C(NCc1ccc(B(O)O)cc1)c1ccc(/C=C2\SC(=O)N(Cc3ccc(F)cc3)C2=O)cc1`, for which the IC50 amounted to 71 nM.
On to `O=C(Nc1ccc(/C=C2\SC(=O)N(Cc3ccc(F)cc3)C2=O)cc1)c1ccc(B(O)O)cc1`, for which the IC50 was 10 nM.
The value for `O=C1S/C(=C\c2ccc(NCc3ccc(B(O)O)cc3)cc2)C(=O)N1Cc1ccc(F)cc1` was 8.3 nM; that for `O=C1S/C(=C\c2ccc(/C=C/c3ccc(B(O)O)cc3)cc2)C(=O)N1Cc1ccc(F)cc1` was over 5000 nM; that for `O=C1SC(Cc2ccc(OCc3ccc(B(O)O)cc3)cc2)C(=O)N1Cc1ccc(F)cc1` (centres undefined) was 25 nM.
The value for `O=C1SC(Cc2ccc(OCc3ccc(B(O)O)cc3)cc2)C(O)N1Cc1ccc(F)cc1` (centres undefined) was 1590 nM; that for `O=c1sc(Cc2ccc(OCc3ccc(B(O)O)cc3)cc2)cn1Cc1ccc(F)cc1` was 683 nM; that for `O=C1N/C(=C\c2ccc(OCc3ccc(B(O)O)cc3)cc2)C(=O)N1Cc1ccc(F)cc1` was 26 nM.
In the case of `CN1C(=O)N(Cc2ccc(F)cc2)C(=O)/C1=C\c1ccc(OCc2ccc(B(O)O)cc2)cc1` it was 5.3 nM.
`CN1C(=O)N(Cc2ccc(F)cc2)C(=O)/C1=C/c1ccc(OCc2ccc(B(O)O)cc2)cc1`: the half-inhibitory concentration (IC50) is 6.7 nM.
In the case of `O=C1C/C(=C\c2ccc(OCc3ccc(B(O)O)cc3)cc2)C(=O)N1Cc1ccc(F)cc1` it was 7.3 nM; in that of `O=C1[C@@H]2Cc3ccc(OCc4ccc(B(O)O)cc4)cc3CN2C(=O)N1Cc1ccc(F)cc1`, 55 nM; in that of `O=C1[C@H]2Cc3ccc(OCc4ccc(B(O)O)cc4)cc3CN2C(=O)N1Cc1ccc(F)cc1`, 59 nM.
